Experimental data as given in ChEMBL document CHEMBL1275590, “Novel arylimidamides for treatment of visceral leishmaniasis” (Antimicrob Agents Chemother, 2010).
The source made the active and inactive calls.

Assays:
[1] = tested on: Mus musculus; experiment: Toxicity in BALB/c mouse assessed as occurrence of tremor at 10 mg/kg/day, iv administered for five days measured on day 2; assay type: organism-based; set-up: route intravenous; settings: in vivo
Summary of the method: (§1)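 Female BALB/c mice (n = 5 per dose), dosed once daily for 5 consecutive days p.o. (20 ml/kg) or i.v. (10 ml/kg) with compound in sterile water, prepared fresh daily under yellow light. Vehicle controls n = 5 per route. Clinical observations, body weights, serum chemistry and hematology on day 6 before necropsy; histopathology of formalin-fixed tissues. Chemistry analysed by one-way ANOVA with Dunnett's posttest.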

[2] = Half life in Swiss Webster mouse at 66 mg/kg, po by HPLC-MS/MS analysis; assay type: ADME, organism-based; set-up: dose 66 mg/kg, route oral; settings: in vivo
Summary of the method: (§2)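 Male Swiss Webster mice, n = 3 per time point. For i.v., the compound was dissolved in sterile water, diluted 1:1 with 2× saline, and given as a tail-vein bolus over ~10–20 s. For p.o., it was given by gavage in sterile water. Dose volume was 5 ml/kg. Terminal plasma was taken from 5 min to 72 h and measured by HPLC-MS/MS (calibration 2.5–10,000 nM). Parameters came from noncompartmental analysis.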

[3] = tested on: Mus musculus; experiment: Renal toxicity in BALB/c mouse assessed as blood urea nitrogen level in serum at 100 mg/kg/day, po administered for five days (Rvb= 29 mg/dl); assay type: organism-based; set-up: route oral; settings: in vivo; summary of the method: as §1
[4] = Cmax in Swiss Webster mouse at 4.9 mg/kg, iv by HPLC-MS/MS analysis; assay type: ADME, organism-based; set-up: dose 4.9 mg/kg, route intravenous; settings: in vivo; summary of the method: as §2
[5] = tested on: Mus musculus; experiment: Toxicity in BALB/c mouse assessed as occurrence of tremor at 150 mg/kg/day, po administered for five days measured on day 4; assay type: organism-based; set-up: route oral; settings: in vivo; summary of the method: as §1
[6] = tested on: Mus musculus; experiment: Toxicity in BALB/c mouse assessed as tremor at 100 mg/kg/day, ip after second dose; assay type: organism-based; set-up: route intraperitoneal; settings: in vivo
Summary of the method: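 Acute overt toxicity was checked in uninfected female BALB/c mice before the efficacy work. Compounds were given intraperitoneally once daily for 5 days, and mice were watched for clinical signs such as ruffled fur, hypoactivity, tremors, ataxia and startle, and for survival.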

[7] = tested on: Mus musculus; experiment: Hepatotoxicity in BALB/c mouse assessed as AST level in serum at 10 mg/kg/day, iv administered for five days (Rvb= 65 U/L); assay type: toxicity, organism-based; set-up: route intravenous; settings: in vivo
[8] = Tmax in Swiss Webster mouse at 16.5 mg/kg, po by HPLC-MS/MS analysis; assay type: ADME, organism-based; set-up: dose 16.5 mg/kg, route oral; settings: in vivo
Summary of the method: (§3)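 Male Swiss Webster mice (n = 3 per time point), single dose by oral gavage (sterile water solution) or tail-vein bolus i.v. (water diluted 1:1 with 2× saline, over ~10–20 s); dose volume 5 ml/kg. Terminal blood sampled from 5 min to 72 h postdose; plasma quantified by HPLC-MS/MS (positive-ion SRM). Noncompartmental analysis gave Cmax, Tmax, AUC0-∞, CL, Vss; bioavailability from p.o. versus i.v. exposure.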

[9] = tested on: Mus musculus; experiment: Hepatotoxicity in BALB/c mouse assessed as ALT level in serum at 10 mg/kg/day, iv administered for five days (Rvb= 34 U/L); assay type: toxicity, organism-based; set-up: route intravenous; settings: in vivo
[10] = tested on: Mus musculus; experiment: Volume of distribution in Swiss Webster mouse at 16.5 mg/kg, po by HPLC-MS/MS analysis; assay type: ADME, organism-based; set-up: dose 16.5 mg/kg, route oral; settings: in vivo
Summary of the method: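 Male Swiss Webster mice (n = 3 per time point) got a single oral gavage dose in sterile water, 5 ml/kg. The 5 mM formulation was a clear solution; the 20 and 40 mM formulations were gelatinous. Terminal blood was collected from 5 min to 72 h postdose, and plasma was analysed by HPLC-MS/MS. Volume of distribution came from noncompartmental analysis.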

[11] = Cmax in Swiss Webster mouse at 16.5 mg/kg, po by HPLC-MS/MS analysis; assay type: ADME, organism-based; set-up: dose 16.5 mg/kg, route oral; settings: in vivo; summary of the method: as §2
[12] = tested on: Mus musculus; experiment: Toxicity in BALB/c mouse assessed as ruffled fur at 50 mg/kg/day, ip administered for five days; assay type: organism-based; set-up: route intraperitoneal; settings: in vivo
[13] = Half life in Swiss Webster mouse at 4.9 mg/kg, iv by HPLC-MS/MS analysis; assay type: ADME, organism-based; set-up: dose 4.9 mg/kg, route intravenous; settings: in vivo; summary of the method: as §2
[14] = tested on: Mus musculus; experiment: Toxicity in BALB/c mouse assessed as occurrence of tremor at 50 mg/kg, iv; assay type: organism-based; set-up: dose 50 mg/kg, route intravenous; settings: in vivo
Summary of the method: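 Single-dose escalation: female BALB/c mice (n = 1 per dose level) given one i.v. dose in sterile water (10 ml/kg), 5–50 mg/kg, observed for 2 days.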

[15] = Clearance in Swiss Webster mouse at 5 mg/kg, iv by HPLC-MS/MS analysis; assay type: ADME, organism-based; set-up: dose 5 mg/kg, route intravenous; settings: in vivo; summary of the method: as §2
[16] = Tmax in Swiss Webster mouse at 70 mg/kg, po by HPLC-MS/MS analysis; assay type: ADME, organism-based; set-up: dose 70 mg/kg, route oral; settings: in vivo; summary of the method: as §3
[17] = Cmax in Swiss Webster mouse at 70 mg/kg, po by HPLC-MS/MS analysis; assay type: ADME, organism-based; set-up: dose 70 mg/kg, route oral; settings: in vivo; summary of the method: as §2
[18] = tested on: Mus musculus; experiment: Hepatotoxicity in BALB/c mouse assessed as ALT level in serum at 30 mg/kg/day, iv administered for five days (Rvb= 34 U/L); assay type: toxicity, organism-based; set-up: route intravenous; settings: in vivo
[19] = Induction of mutagenicity in Salmonella serovar Typhimurium TA 100 assessed as number of revertant colonies at 500 ug by Ames assay; assay type: toxicity, Salmonella enterica subsp. enterica serovar Typhimurium; settings: in vivo
Summary of the method: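 Ames plate incorporation with S. Typhimurium TA98 and TA100, with or without Aroclor 1254-induced rat liver S9 (10% vol/vol). Compound was dissolved in sterile water and serially diluted to 1–500 μg/plate. Positive controls were 2-nitrofluorene and sodium azide without S9, and 2-aminoanthracene with S9; sterile water and DMSO served as vehicles. Revertant colonies and background lawn were scored. A mutagen was defined as a mean revertant count at least 2-fold over solvent control. Single experiment.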

[20] = Tmax in Swiss Webster mouse at 5 mg/kg, iv by HPLC-MS/MS analysis; assay type: ADME, organism-based; set-up: dose 5 mg/kg, route intravenous; settings: in vivo; summary of the method: as §3
[21] = tested on: Leishmania donovani; experiment: Antileishmanial activity against Leishmania donovani promastigotes in po dosed BALB/c mouse assessed as inhibition of liver parasitemia; assay type: functional, organism-based
Summary of the method: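 Murine VL model in L. donovani-infected mice. Compounds were dissolved in water and given i.p. or p.o. once daily for 5 days (4 days for one i.p. regimen). Liver parasitemia was compared with untreated controls by unpaired Student's t test, P ≤ 0.05.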

[22] = Drug level in Swiss Webster mouse liver at 70 mg/kg, po after 2 hrs by HPLC/UV analysis; settings: read-out: Drug uptake
[23] = tested on: Mus musculus; experiment: Hepatotoxicity in BALB/c mouse assessed as AST level in serum at 30 mg/kg/day, iv administered for five days (Rvb= 65 U/L); assay type: toxicity, organism-based; set-up: route intravenous; settings: in vivo
[24] = tested on: Leishmania donovani; experiment: Antileishmanial activity against Leishmania donovani WR378 infected in golden Syrian hamster assessed as reduction in bone marrow parasitemia at 30 mg/kg/day, po administered for five days; assay type: functional; settings: 120 h
Summary of the method: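 11-day golden hamster VL model adapted from an 8-day method, using L. donovani WR378 metacyclic promastigotes. Dosing was oral, once daily for 5 days. Animals were euthanized on day 11 post-infection. Liver, spleen and femoral bone marrow (flushed with Schneider's medium) were harvested.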

[25] = Drug level in Swiss Webster mouse kidney at 70 mg/kg, po after 2 hrs by HPLC/UV analysis; settings: read-out: Drug uptake
[26] = Induction of mutagenicity in Salmonella serovar Typhimurium TA 100 assessed as number of revertant colonies at 5 ug by Ames assay; assay type: toxicity, Salmonella enterica subsp. enterica serovar Typhimurium; settings: in vivo
Summary of the method: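 Plate incorporation method with TA100, with and without Aroclor 1254-induced rat liver S9 (10% vol/vol). Compound dissolved in sterile water, serially diluted; plates scored for revertant count and background lawn versus controls. Mutagen if mean revertants at least 2-fold over mean solvent control. Positive controls: 2-nitrofluorene and sodium azide without S9, 2-aminoanthracene with S9; water and DMSO vehicles.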

CCOc1cc(NC(=N)c2ccccn2)ccc1-c1ccc(-c2ccc(NC(=N)c3ccccn3)cc2OCC)o1
Activity [1]: Toxic | half-life [2]: 30 h | Activity [3]: 52 mg/dL | Cmax [4]: 4.24 µM | Activity [5]: Toxic | Activity [6]: Toxic | Activity [7]: 80 U/L | Tmax [8]: 2 h | Activity [9]: 40 U/L | Vd [10]: 57 L/kg | Cmax [11]: 0.02 µM | Activity [12]: Toxic | half-life [13]: 18 h

CC(C)Oc1cc(NC(=N)c2ccccn2)ccc1-c1ccc(-c2ccc(NC(=N)c3ccccn3)cc2OC(C)C)o1
Activity [14]: Toxic | clearance [15]: 13.1 mL/min/kg | Tmax [16]: 1 h | Cmax [17]: 1.76 µM | Activity [18]: 35 U/L | Activity [19]: Toxic | Tmax [20]: 5 min | Activity [21]: Active | concentration at 2 h [22]: 45.8 µM | Activity [23]: 73 U/L | inhibition in vivo at 30 mg/kg/day [24]: 24% | concentration at 2 h [25]: 30.3 µM | Activity [26]: 145
